ARNT-TACC3 inh = disrupts binding between human ARNT and TACC3. Q9Y6A5. AlphaScreen His-ARNT PAS-B/GST-TACC3 binding, luminescence; TACC3 fragment carries E629A point mutation. inhibition, % at 9.99 µM. actives 0.66% (n = 390,000). AID 623870;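 active means mean inhibition of replicates at least 50% and at least half of replicates each reaching 50%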;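 further: 0% = complete ARNT plus TACC3 wells and 100% = ARNT alone without TACC3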
Dyrk1A ADPGlo = Dyrk1A (rat) kinase inhibition. Q63470. ADP-Glo luminescence, NFATc1 peptide. inhibition, % at 12.5 µM. actives 0.43% (n = 310,000); in the data active means inhibition above about 50%;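 further: plate controls were vehicle with enzyme for no effect and no enzyme for full effect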
CAL PDZ FP-1 = inhibitors of human CAL PDZ peptide binding | inhibition, % at 20 µM | actives 0.02% (n = 330,000) | purified CAL PDZ, TMR-peptide fluorescence polarization, 1 h | AID 504414 | Q9HD26;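 active means highest replicate inhibition of at least 40%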;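 further: plate controls were DMSO neutral control wells for no effect and unlabeled competitor peptide control wells for full effect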
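Test system: purified CerCALP PDZ construct; Compound dosing: one concentration, 20 µM compound; Also added: TMR-labelled reporter peptide T*-PRC34 bound in PDZ groove; Read-out: inhibition from polarization loss; Controls: unlabelled peptide and DMSO controls; Signal: FP readout, S and P plane fluorescence; Incubation: 1 h at RT.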
CAL PDZ FP-2 = blocks peptide binding to the human CAL PDZ domain; Q9HD26; purified CAL PDZ, TMR-peptide fluorescence polarization, 1 h; inhibition, % at 24.9 µM; actives 0.92% (n = 300,000); AID 602252;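 active means mean inhibition of at least 30% with at least half of replicates also reaching 30%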;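 further: 0% = DMSO neutral control and 100% = excess unlabeled competitor peptide PRC23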
ADP-Glo artifact = interferes with ADP-Glo luciferase readout without Dyrk1A; AC50, µM (top dose mostly 12 µM), inactives show top-dose activity change, negative = inhibition; shares compounds with Dyrk1A ADPGlo; ADP-Glo luciferase artifact assay, no Dyrk1A, luminescence; AID 588348; 1,300 tested, under 10 active;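 active means fitted half-maximal dose AC50 no more than ten times the top valid tested dose, with luminescence dropping as dose rises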
ARNT Alpha ctr-1 = AlphaScreen artifact in ARNT/TACC3 counter-screen; shares compounds with ARNT-TACC3 inh; His-ARNT PASB-GST AlphaScreen artifact counter-screen, luminescence; AC50, µM (titrated, usually from 68 µM), without a hit: at the highest dose activity change, negative = signal decrease; actives 50% (n = 1,200); AID 651705;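 active means every separate test run was called active for a drop in luminescence, with AC50 within twice the top valid dose, actives reach about 71 µM in these data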
ARNT Alpha ctr-2 = produces AlphaScreen artifacts in ARNT-TACC3 counter-screen. shares compounds with ARNT-TACC3 inh. Dual-tagged His-ARNT PASB-GST AlphaScreen artifact counter-screen. AC50, µM. actives 70% (n = 45);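 active means luminescence drop, with half-maximal potency fitted within twice the sample's top valid dose, cut at about 70 µM in these data; inactive means the rest, including signal moving the wrong way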
* hit, by the source's call; i = inactive; · = no result given; + = active, no number; [ ] = another dose, or the depositor's remark. Hits are enriched below; roughly 1.4% of the tested compounds scored in any of these assays.

SMILES	ARNT-TACC3 inh	Dyrk1A ADPGlo	CAL PDZ FP-1	CAL PDZ FP-2	ARNT Alpha ctr-1	others
CN1/C(=N\O)c2cccc3cccc1c23	51.8*	66.3*	-1.0	-1.5	-25.0%	ADP-Glo artifact=9.6%
O=C(C[C@@H]1C=C[C@@H](NC(=O)CCN2CCCCC2)[C@H](CO)O1)NCc1ccc(Cl)c(Cl)c1	9.8	·	·	·	·
Cn1c(CNc2ccccc2O)nc2ccccc21	66.9*	0.2	-0.3	1.1	-31.9%
Cc1c(NC(=O)c2cccnc2C(=O)O)cccc1C(=O)O	33.6*	-7.9	-2.0	-3.0	3.5%
O=C(CN1CCCCCC1)Nc1ccccc1[N+](=O)[O-]	50.8*	1.7	·	-8.8	-10.6%
C=CCN(c1ccccc1OC)S(=O)(=O)c1cccc(C(=O)NC2=NCCS2)c1	2.6	·	-0.9	-10.1	·
O=C(NC1CCCCC1)N[C@H]1CC[C@H](CC(=O)N2CCOCC2)O[C@@H]1CO	-5.8	·	·	·	·
Cn1nc(-c2ccccn2)nc2c(=O)n(C)c(=O)nc1-2	66.6*	80.7*	-0.2	-1.7	-1.5%	ADP-Glo artifact=7.3%
c1ccc(-c2nnc(-c3ccccn3)nc2N2CCC(C3CCCCC3)C2)cc1 (configuration not stated)	·	·	·	·	5.28µM*
Clc1cccc(CNc2nc(-c3ccccn3)nnc2-c2ccccc2)c1	·	·	·	·	2.17µM*
COC(=O)CCC(=O)OC1(C)C(=O)C=C2C=C(C3CC3)N(CCc3c[nH]c4ccccc34)C=C2C1=O (configuration not stated)	6.6	6.9	0.3	0.5	·
CCOC(=O)c1ccc(NC(=S)Nc2ccc(Br)cc2N)cc1	1.1	62.9*	0.4	-3.3	·	ADP-Glo artifact=8.4%
C[C@H]1CN([C@@H](C)CO)C(=O)c2cccc(NC(=O)Nc3ccc(F)cc3)c2O[C@H]1CN(C)S(=O)(=O)c1ccccc1	-4.3	·	·	·	·
O=C(CSc1ccc(-c2ccccn2)nn1)NC1CCCCC1	54.9*	·	-0.6	-1.7	25.6µM*	ARNT Alpha ctr-2=19.8*
Cc1ccc(S(=O)(=O)NCC[C@H]2CC[C@@H](NC(=O)c3cnccn3)[C@H](CO)O2)cc1	6.5	·	·	·	·
O=Cc1ccc2cccnc2n1	3.5	-1.7	-0.3	1.7	·
COc1ccccc1N1CCN(Cc2ccc(OC)c(OC)c2OC)CC1	3.1	-1.3	-0.5	1.4	·
O=C(Nc1nc(-c2ccncc2)cs1)c1ccco1	7.2	76.3*	-1.5	4.5	·	ADP-Glo artifact=6.3%;ARNT Alpha ctr-2=i
CO[C@@H]1CN(C)C(=O)c2cc(NC(=O)c3ccccc3)ccc2OC[C@@H](C)N(C(=O)C2CC2)C[C@H]1C	12.1*	·	·	·	1.9%[38 µM]
OCC(CO)(CO)N=Cc1c(O)ccc2ccccc12	11.1	10.6	0.2	-2.5	·
COc1cccc(/C=N/n2c(-c3n[nH]c4c3CCC4)n[nH]c2=S)c1O	33.6*	14.4	-2.4	2.7	-11.9%
COc1ccccc1C(=O)NNS(=O)(=O)c1ccc(F)cc1	-11.7	11.3	0.4	-5.4	·
COc1ccccc1N1CCN(Cc2ccc(O)c3ncccc23)CC1	70.0*	0.6	-0.2	·	2.75µM*
COc1ccc(S(=O)(=O)n2oc(=O)cc2-c2ccccc2)cc1OC	+	-5.7	-2.4	-1.9	7.84µM*
CCOc1cc(/C=C2\SC(=N)N(c3nccs3)C2=O)ccc1OCCN1CCOCC1	50.6*	19.4	-3.0	-3.4	69.6µM*
Cc1noc(C)c1S(=O)(=O)Nc1ccc2c(c1)CC(=O)N([C@@H](C)CO)C[C@H](C)[C@@H](CN(C)Cc1ccc(C(=O)O)cc1)O2	-9.4	·	·	·	·
C[C@H](CO)N1C[C@H](C)[C@H](CN(C)C(=O)Nc2cccc3ccccc23)Oc2c(NS(=O)(=O)c3ccccc3)cccc2C1=O	0.2	·	·	·	·

Compound activity deposited in PubChem by Broad Institute.
